Bioassay records deposited in PubChem by several laboratories.
Runt-CBFb FRET: Runt domain-CBFb interaction inhibition. 220,000 compounds, 0.46% hits. AID 1496. Cerulean-Runt/Venus-CBFb FRET ratio 530/480, 1 h. inhibition, % at 20 µM;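 active means inhibition over about 50% at 20 µM in the single-dose screen, limit read from the data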;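 further: 0% = DMSO wells and 100% = excess unlabeled CBFb competitor control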
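Buffer or medium: Tris pH 7.5 buffer with BSA. Assay system: Cerulean-labeled Runt domain protein. Amount: each fluorescent fusion protein 100 nM. Read-out basis: loss of energy transfer signal. Incubation: 1 h compound exposure, room temperature. Probe or stimulus: Venus-CBFb binding partner, 100 nM. Detection: FRET, excitation 422 nm, emission at 530 and 480 nm.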
Runt-SMMHC FRET: Runt domain-CBFb-SMMHC interaction inhibition. Q01196+Q13951. Cerulean-Runt/Venus-CBFb-SMMHC FRET ratio 530/480, 1 h. inhibition, % at 20 µM. 220,000 compounds, 0.74% hits. AID 1434;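 active means mean inhibition across duplicate retests at 20 µM reaching about 50%, limit read from the data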;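 further: 0% = DMSO wells and 100% = wells with excess untagged CBFb-SMMHC; inhibitors lower the FRET ratio by blocking Runt binding to CBFb-SMMHC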
IMP-1 inhibitor: blocks Pseudomonas aeruginosa IMP-1 metallo-beta-lactamase; purified IMP-1, nitrocefin hydrolysis, epi-absorbance fluorescence; inhibition, % at 5.6 µM; 290,000 compounds, 0.45% hits;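 active means inhibition above the mean plus 3 SD of all compounds in the same screening run, cut at about 4.5% in these data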;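 further: 0% = IMP-1 with DMSO and 100% = DMSO wells lacking enzyme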
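System: purified recombinant IMP-1 beta-lactamase. Medium: Zinc- and detergent-supplemented HEPES buffer, pH 7.1. Compound: one 5.6 µM dose […]. Schedule: 15 min preincubation plus 25 min reaction at 25 °C. Technique: Epi-absorbance fluorescence, 480 nm excitation, 530 nm emission.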
VIM-2 inhibitor: blocks Pseudomonas aeruginosa VIM-2 metallo-beta-lactamase; AID 1527; purified VIM-2, nitrocefin hydrolysis, epi-absorbance fluorescence; inhibition, % at 5.6 µM; 290,000 compounds, 0.89% hits;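 active means inhibition above the mean of all tested compounds plus 3 SD, cutoff set per screening run, cut at about 7.5% in these data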;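 further: red hydrolysis product quenches plate fluorescence so inhibitors raise well fluorescence; 0% = enzyme with DMSO and 100% = DMSO without enzyme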
RanGTP-Imp inh: disruptors of Ran-importin-beta complex formation – biochemical, FRET, CFP-Ran, YFP-importin-beta, homogeneous, primary screen | cell-free CFP-Ran/YFP-importin-beta FRET ratio | AID 2216 | 300,000 compounds, 1.1% hits | inhibition, % (concentration not given with the values);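 active means more than half of the replicate wells show a fall in the fluorescence ratio signal beyond about 16%, limit read from the data, passing the limit was not always enough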;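 further: 0% = DMSO wells and 100% = Ran loaded with GDP instead of GTP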
YIC counter: counter-screen: alters YIC FRET probe signal. IC50, µM. 1,000 compounds, 40% hits. shares compounds with RanGTP-Imp inh. Purified YIC probe, intramolecular FRET ratio YFP/CFP. AID 435026;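 active means fitted half-maximal inhibitory concentration no more than tenfold above the top dose tested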
Starred values were filed as active, the others as inactive; nt = no result given. Sampled rows, rich in hits. Any-hit rate of the full collection: about 2.6%.

SMILES | Runt-CBFb FRET | Runt-SMMHC FRET | IMP-1 inhibitor | VIM-2 inhibitor | RanGTP-Imp inh | YIC counter
Cc1ccc(C2(O)CN3CCC2CC3)cc1 (stereo not given) | nt | nt | -1.6 | -1.1 | 1.3 | nt
Cc1c(OC(=O)N(C)C)ccc2c1O/C(=C\c1ccco1)C2=O | nt | nt | 1.9 | 0.3 | 29.9* | 11.7*
Nc1ccc(C2(c3ccc(N)cc3)CN3CCC2CC3)cc1 | 0.5 | -1.7 | -5.9 | -3.3 | 48.6* | >50
O=C1Nc2ccc(Br)cc2C(c2ccc(Cl)cc2)=NC1O (stereo not given) | nt | nt | -2.4 | -3.4 | -0.1 | nt
CC(=O)N1CCC(N2CCCC(C(=O)c3cccc(Cl)c3)C2)CC1 (stereo not given) | nt | nt | -1.2 | -0.3 | -1.0 | nt
